Assay results: ChEMBL document CHEMBL6109076, “Design and synthesis of novel thioether analogs as promising antiviral agents: In vitro activity against enteroviruses of interest” (Eur J Med Chem, 2025)

Assays:
[1] = Cytotoxicity against human MRC5 cells; format: toxicity, cell-based
Summary of the method: (§1)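 CC50 was measured in parallel on compound-treated uninfected cells, run alongside the antiviral assay. Cells were seeded one day ahead in assay medium with 2.5 % FBS (RD at 50000 cells/well) and held at 37 °C, 5 % CO2; MRC-5 were grown in BME with 10 % FBS. Compounds were added as eight ½ dilutions. CC50 came from nonlinear regression (log(inhibitor) vs response, variable slope, three parameters); median ± std of two independent experiments.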

[2] = Selectivity index, ratio of CC50 for cytotoxicity against human MRC5 cells to EC50 for antiviral activity against Enterovirus A71 infected in human MRC5 cells; format: toxicity, cell-based; conditions: read-out: Selectivity Index
Human echovirus 30 = assay: Antiviral activity against Echovirus 30 strain UVE/E-30/2013/FR/4-MRS2013 infected in human MRC5 cells assessed as […]; format: functional, organism-based, Echovirus E30; conditions: Enterovirus B, UVE/E-30/2013/FR/4-MRS2013, MRC5
Summary of the method: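 MRC-5 cells seeded the day before infection in assay medium with 2.5 % FBS. After 24 h, compounds added as eight ½ dilutions, then virus added. On day 3 post-infection, supernatant harvested and viral RNA quantified by RT-qPCR (pan-enterovirus probe/primers, synthetic RNA standard curve). Inhibition calculated relative to four virus control wells per plate. EC50 obtained by nonlinear regression (log(inhibitor) vs response, variable slope, three parameters); two independent experiments.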

Coxsackievirus = assay: Antiviral activity against Coxsackievirus A24 UVE/CV-A24/2010/LA/HFMK14 infected in human MRC5 cells assessed as […]; format: functional, organism-based; conditions: UVE/CV-A24/2010/LA/HFMK14, MRC5
[3] = Selectivity index, ratio of CC50 for cytotoxicity against human MRC5 cells to EC50 for antiviral activity against Coxsackievirus A24 UVE/CV-A24/2010/LA/HFMK14 infected in human MRC5 cells; format: toxicity, cell-based; conditions: read-out: Selectivity Index
Summary of the method: (§2)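 In MRC-5 cells, SI = CC50/EC50. EC50 comes from the 3-day RT-qPCR viral RNA inhibition assay with eight ½ dilutions. CC50 was measured in parallel on compound-treated uninfected MRC-5 cells. Both values derived by nonlinear regression (three-parameter, variable slope); two independent experiments.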

Enterovirus A71 [4] = assay: Antiviral activity against Enterovirus A71 Laos2011 HFMD18T infected in human MRC5 cells assessed as reduction in viral replication incubated for 72 hrs by RT-qPCR analysis; format: functional, organism-based; conditions: Enterovirus A, MRC5, 72 h
Enterovirus A71 [5] = assay: Antiviral activity against Enterovirus A71 Laos2011 HFMD18T infected in human RD cells assessed as reduction in viral replication incubated for 72 hrs by RT-qPCR analysis; format: functional, organism-based; conditions: Enterovirus A
[6] = Cytotoxicity against human RD cells; format: toxicity, cell-based; summary of the method: as §1
[7] = Selectivity index, ratio of CC50 for cytotoxicity against human RD cells to EC50 for antiviral activity against Enterovirus A71 infected in human RD cells
[8] = Cytotoxicity against Chinese hamster CHO cells
[9] = Selectivity index, ratio of CC50 for cytotoxicity against human MRC5 cells to EC50 for antiviral activity against Echovirus 30 strain UVE/E-30/2013/FR/4-MRS2013 infected in human MRC5 cells; format: toxicity, cell-based; conditions: read-out: Selectivity Index; summary of the method: as §2
Enterovirus A71 [10] = assay: Antiviral activity against Enterovirus A71 Laos2011 HFMD18T infected in human RD cells assessed as RNA copies measured per ml of supernatant at 10 uM pretreated 1 hr before infection measured after 72 hrs relative to control; format: functional
Enterovirus A71 [11] = assay: Antiviral activity against Enterovirus A71 Laos2011 HFMD18T infected in human RD cells assessed as RNA copies measured per ml of supernatant at 10 uM treated at time of infection measured after 72 hrs; format: functional
Enterovirus A71 [12] = assay: Antiviral activity against Enterovirus A71 Laos2011 HFMD18T infected in human RD cells assessed as RNA copies measured per ml of supernatant at 10 uM treated 4 hr post infection measured after 72 hrs; format: functional
Enterovirus A71 [13] = assay: Antiviral activity against Enterovirus A71 Laos2011 HFMD18T infected in human RD cells assessed as inhibition of viral RNA measured per ml of supernatant at 10 uM pretreated 1 hr before infection measured after 72 hrs; format: functional; conditions: Enterovirus A
Enterovirus A71 [14] = assay: Antiviral activity against Enterovirus A71 Laos2011 HFMD18T infected in human RD cells assessed as inhibition of viral RNA copies measured per ml of supernatant at 10 uM treated at time of infection measured after 72 hrs; format: functional; conditions: Enterovirus A
Enterovirus A71 [15] = assay: Antiviral activity against Enterovirus A71 Laos2011 HFMD18T infected in human RD cells assessed as inhibition of viral RNA copies measured per ml of supernatant at 10 uM treated 4 hr post infection measured after 72 hrs; format: functional; conditions: Enterovirus A
Enterovirus A71 [16] = assay: Antiviral activity against Enterovirus A71 Laos2011 HFMD18T infected in human RD cells assessed as inhibition of viral RNA copies measured per ml of supernatant at 10 uM measured after 72 hrs; conditions: Enterovirus A
Enterovirus A71 [17] = assay: Antiviral activity against Enterovirus A71 Laos2011 HFMD18T infected in human RD cells assessed as RNA copies measured per ml of supernatant at 10 uM treated 1 hr post infection measured after 72 hrs

SMILES | EC50 (Enterovirus A71 [4]) [µM] | EC50 (Enterovirus A71 [5]) [µM] | CC50 [6] [µM] | selectivity ratio [7] | other results
OCc1ccc(-c2ccc(SCc3ccc(-n4cncn4)cc3)nc2)cc1 |  |  |  |  | CC50 [1]: > 40 µM; selectivity ratio [2]: > 181; EC50 (Human echovirus 30): > 40 µM; EC50 (Coxsackievirus): 23.2 µM; selectivity ratio [3]: > 1.7
OCc1cccc(-c2ccc(SCc3ccc(-n4cncn4)cc3)nc2)c1 | 22 | 2.78 | > 40 | > 14 | CC50 [1]: > 40 µM; selectivity ratio [2]: > 1.8
c1ncn(-c2ccc(CSc3ccc(-c4ccc5cn[nH]c5c4)cc3)cc2)n1 |  | > 40 |  |  | 
c1ccc2oc(-c3ccc(SCc4ccc(-n5cncn5)cc4)cc3)cc2c1 |  | > 40 |  |  | 
Cn1cc(-c2ccc(CSc3ccc(-c4ccc5ccccc5c4)cn3)cc2)cn1 | 22.4 | 12 | > 40 | > 3.3 | CC50 [1]: > 40 µM; selectivity ratio [2]: > 1.8
CN(C)c1ncc(-c2ccc(CSc3ccc(-c4ccc(CO)cc4)cn3)cc2)cn1 |  | > 40 |  |  | 
O=C1NC(SCc2ccc(-n3cncn3)cc2)=N/C1=C\c1c[nH]c2ccccc12 | > 40 | 4.65 | 96.3 | 20.7 | CC50 [8]: 33.6 µM
c1ccc2cc(-c3ccc(SCc4ccc(-n5cncn5)cc4)nc3)ccc2c1 | 3.25 | 1.86 | 23.5 | 15.4 | CC50 [1]: > 40 µM; selectivity ratio [2]: > 12; EC50 (Human echovirus 30): 0.4 µM; EC50 (Coxsackievirus): 0.99 µM; selectivity ratio [9]: > 100; selectivity ratio [3]: > 40; Activity (Enterovirus A71 [10]): 1.5 log10/ml; Activity (Enterovirus A71 [11]): 1.25 log10/ml; Activity (Enterovirus A71 [12]): 0.7 log10/ml; inhibition at 10 µM (Enterovirus A71 [13]): > 90%; inhibition at 10 µM (Enterovirus A71 [14]): > 90%; inhibition at 10 µM (Enterovirus A71 [15]): < 90%; CC50 [8]: 43.2 µM; inhibition at 10 µM (Enterovirus A71 [16]): > 90%; Activity (Enterovirus A71 [17]): 1.14 log10/ml
c1ccc2cc(-c3ccc(SCc4ccc(-n5cncn5)cc4)cc3)ncc2c1 | 1.15 | 4.3 | 30.5 | 6.62 | CC50 [1]: > 40 µM; selectivity ratio [2]: > 25; EC50 (Human echovirus 30): 0.41 µM; EC50 (Coxsackievirus): 1.22 µM; selectivity ratio [9]: > 100; selectivity ratio [3]: > 32; CC50 [8]: 31.3 µM
Cn1cc(-c2ccc(SCc3ccc(-n4cncn4)cc3)nc2)cn1 | 0.57 | 4.38 |  |  | 
CCNc1ncc(-c2ccc(CSc3ccc(-c4ccc(CO)cc4)cn3)cc2)cn1 |  | > 40 |  |  | 
OCc1ccc(-c2ccc(SCc3ccc(-c4cnc(N5CCOCC5)nc4)cc3)nc2)cc1 |  | > 40 |  |  | 
Nc1ncc(-c2ccc(CSc3ccc(-c4ccc(CO)cc4)cn3)cc2)cn1 | < 0.37 | 24.7 | 44.7 | 1.81 | CC50 [1]: > 20 µM; selectivity ratio [2]: > 54; CC50 [8]: 36.9 µM
c1ccc(Cn2cc(-c3ccc(CSc4ccc(-c5ccc6ccccc6c5)cn4)cc3)cn2)cc1 |  | 22.3 |  |  | 
CN1CCN(c2ncc(-c3ccc(CSc4ccc(-c5ccc(CO)cc5)cn4)cc3)cn2)CC1 |  | > 40 |  |  | 
c1ccc2cc(-c3ccc(SCc4ccc(-n5cncn5)cc4)cc3)ccc2c1 |  | > 40 |  |  | 
c1ncn(-c2ccc(CSc3ccc(-c4ccc5[nH]ccc5c4)cc3)cc2)n1 |  | > 40 |  |  | 
CN(C)c1ccc(-c2ccc(CSc3ccc(-c4ccc5ccccc5c4)cn3)cc2)cc1 |  | > 40 |  |  | 
Cc1noc(C)c1-c1ccc(CSc2ccc(-c3ccc4ccccc4c3)cn2)cc1 | > 40 | 22.3 | > 40 | > 1.8 | 
CN(C)c1cccc(-c2ccc(CSc3ccc(-c4ccc5ccccc5c4)cn3)cc2)c1 |  | > 40 |  |  | 
c1ccc2cc(-c3ccc(SCc4ccc(-n5cncn5)cc4)nc3)ncc2c1 | > 20 | 22.1 | > 40 | > 1.8 | 
COc1ncc(-c2ccc(CSc3ccc(-c4ccc(CO)cc4)cn3)cc2)cn1 |  | > 40 |  |  | 
c1ccc2c(-c3ccc(SCc4ccc(-n5cncn5)cc4)nc3)cccc2c1 |  | > 40 |  |  | 
CCOc1noc2cc(OCCC3CCN(c4ccc(C)nn4)CC3)ccc12 [VAPENDAVIR] |  |  | > 63 |  | CC50 [1]: > 20 µM
